From PMC4028361 (Immunity, 2014)
Like-named read-outs stand apart in the source and are kept apart here.

Tests used:
[1] = tested on: human Vγ9Vδ2 T cells; assay type: cell-based
Outline: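 Target HEK cells had endogenous BTN3A silenced by shRNA and were transiently re-transfected with BTN3A isoforms or position-351 mutants. Cells were pretreated 2 h at 37°C with anti-CD277 agonist mAb 20.1 or zoledronate, washed extensively, then cocultured 4 h at 37°C with polyclonal Vγ9Vδ2 T cells in complete RPMI with 10 μM monensin and labelled anti-CD107a. Cells were then stained for Vδ2 TCR and read by flow cytometry.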

[2] = target: G115 Vγ9Vδ2 TCR / BTN3A1 extracellular domain (Homo sapiens, UniProt O00481); assay type: binding; conditions: SPR; 1mM cHDMAPP co-injected
Outline: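 G115 Vγ9Vδ2 TCR was C-terminally biotinylated and multimerized at a 60:1 ratio onto streptavidin-conjugated AmDex polymers. Serial dilutions from 1 ug/ml to 0.03125 ug/ml were injected over immobilized […] BTN3A1, with murine T22 protein also immobilized.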

[3] = target: BTN3A1 B30.2 charge reversal mutant (H378D, K393D, R412E, R418E, R469E) (Homo sapiens, UniProt O00481, H408D/K423D/R442E/R448E/R499E); test: Isothermal titration calorimetry, B30.2 charge reversal mutant; assay type: binding; conditions: ITC; 25μM protein in cell, 500μM pAg in syringe
[4] = target: extracellular domain of BTN3A1 (Homo sapiens, UniProt O00481); test: Isothermal titration calorimetry, pAg binding to BTN3A1 extracellular domain; conditions: ITC at multiple temperatures (25°C, 15°C); 100μM protein, 2mM cHDMAPP
extracellular domain of BTN3A1, sequence (O00481 30-254 limits assumed): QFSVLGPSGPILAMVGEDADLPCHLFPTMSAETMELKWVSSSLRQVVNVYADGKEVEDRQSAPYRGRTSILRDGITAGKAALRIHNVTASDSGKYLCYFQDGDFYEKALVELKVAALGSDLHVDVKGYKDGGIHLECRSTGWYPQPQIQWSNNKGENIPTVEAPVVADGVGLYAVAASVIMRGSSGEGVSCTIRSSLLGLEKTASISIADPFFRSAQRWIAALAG

G115 Vγ9Vδ2 TCR / BTN3A1 extracellular domain, sequence (O00481 30-254): as the sequence (O00481 30-254 limits assumed) above
BTN3A1 B30.2 charge reversal mutant (H378D, K393D, R412E, R418E, R469E), sequence (O00481 322-513 H408D/K423D/R442E/R448E/R499E): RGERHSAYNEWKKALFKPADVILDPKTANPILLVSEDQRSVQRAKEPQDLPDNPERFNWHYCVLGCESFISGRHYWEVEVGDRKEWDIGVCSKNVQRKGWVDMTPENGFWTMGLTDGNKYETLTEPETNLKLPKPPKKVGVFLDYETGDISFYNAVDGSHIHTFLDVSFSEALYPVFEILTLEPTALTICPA

| SMILES | Vγ9Vδ2 T cell stimulation (CD107a) ([1]; BTN3A-silenced cells re-expressing BTN3A1_H351R) | Vγ9Vδ2 T cell stimulation (CD107a) ([1]; BTN3A-silenced cells re-expressing BTN3A3_R351H) | effect of co-injection on G115 AmDex TCR interaction with immobilized BTN3A1 [2] | binding to B30.2 charge reversal mutant [3] | binding to the complete extracellular domain of BTN3A1 [4] |
| --- | --- | --- | --- | --- | --- |
| O=P(O)(O)C(O)(Cn1ccnc1)P(=O)(O)O [zoledronate, Zoledronic acid monohydrate] | unable to mediate NBP induced stimulation | able to mediate NBP induced stimulation | – | – | – |
| C/C(=C\CCP(=O)(O)OP(=O)(O)O)CO [cHDMAPP, hydroxy-methyl-butyl-pyrophosphonate] | – | – | did not alter observed interactions | no detectable binding | unable to detect binding |
